# Compound activity as filed in PubChem BioAssay.
# DNA FID counter: counter-screen for HCV NS3 helicase inhibitors: DNA intercalator displacement; DNA fluorescent intercalator displacement, fluorescence; inhibition, % at 7.9 µM; 290,000 tested, 0.17% active; AID 1845; in the data active = inhibition above about 37%;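 also: 0% = vehicle and 100% = reference compound; higher means more ethidium bromide displaced from hairpin DNA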
# IMP-1 inhibitor: blocks Pseudomonas aeruginosa IMP-1 metallo-beta-lactamase; purified IMP-1, nitrocefin hydrolysis, epi-absorbance fluorescence; inhibition, % at 5.6 µM; 290,000 tested, 0.45% active;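 active = inhibition above the mean plus 3 SD of all compounds in the same screening run, cut at about 4.5% in these data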;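 also: 0% = IMP-1 with DMSO and 100% = DMSO wells lacking enzyme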
#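 system = purified recombinant IMP-1 beta-lactamase | amount = 0.2 nM IMP-1, as dispensed | medium = HEPES buffer pH 7.1 with ZnSO4 and Brij 35 | times = 25 °C, 15 min preincubation, 25 min reaction | detection = plate fluorescence quenching by hydrolysis product, ex 480/em 530 nm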
# core dimer inh: blocks dimerization of HCV core protein; TR-FRET GST/Flag-core106 dimerization, 1536-well; 300,000 tested, 0.33% active; inhibition, % at 5 µM;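 active = inhibition above the mean of all tested compounds plus 3 SD, set per screening campaign, cut at about 45% in these data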
#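 Assay system: tagged HCV core106 pair (GST and Flag); medium: KF-containing HEPES buffer, pH 7.45, DTT, CHAPS, BSA; also added: Eu donor and XL665 acceptor anti-tag antibodies; dosing: 5 µM single dose; timing: compound-protein-antibody incubation 4 h at 22.5 °C; signal: TR-FRET 671 and 617 nm emission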
# VIM-2 inh: blocks Pseudomonas aeruginosa VIM-2 metallo-beta-lactamase | 290,000 tested, 0.89% active | inhibition, % at 5.6 µM | purified VIM-2, nitrocefin hydrolysis, epi-absorbance fluorescence;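 active = inhibition above the mean of all tested compounds plus 3 SD, cutoff set per screening run, cut at about 7.5% in these data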;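 also: red hydrolysis product quenches plate fluorescence so inhibitors raise well fluorescence; 0% = enzyme with DMSO and 100% = DMSO without enzyme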
# An asterisk follows results filed as active; / = no result shown. Only some compounds are listed: those with a hit (about 1.6% of all), similar ones and a draw of the others.
SMILES,DNA FID counter,IMP-1 inhibitor,core dimer inh,VIM-2 inh
CN1CCN(CC(=O)Nc2sc3c(c2C(=O)Nc2ccccc2)CCCC3)CC1,12,-2,-18,3
O=C1CS/C(=C\[N+](=O)[O-])N1c1ccccc1,-3,4.6*,-5,1
O=C(Cc1cccc2ccccc12)N/N=C/c1ccc(OC(=O)/C=C/c2ccco2)cc1,-10,0,65*,-2
Cc1nc2ccc(Br)cc2c(=O)n1Cc1cccs1,/,/,-8,/
O=C(CN(c1ccc(F)cc1)S(=O)(=O)c1ccc2c(c1)OCCO2)N1CCOCC1,-4,-1,-5,3
Cc1ccc([N+](=O)[O-])cc1NC(=O)Cc1cccs1,-5,0,54*,-3
Cc1ccc2cc(C)c3nnc(SCC(=O)NCc4ccco4)n3c2c1,-18,-5,3,7
CC(=O)N1CCN(CC(=O)c2ccc(Br)cc2)CC1,2,-3,-5,-1
O=C(NNC(=O)c1ccc(Oc2cc(Cl)cc(Cl)c2)o1)c1ccccc1,-20,-5,-2,-4
C=C/C(C)=C/CC1C(=C)CCC2C(C)(C(=O)O)CCCC12C (configuration not stated),/,/,23,/
c1ccc(-[n+]2nc(Nc3cccc4ccccc34)sc2-c2c3ccccc3cc3ccccc23)cc1,/,/,60*,/
CCCCC(=O)N(Cc1ccc(-c2ccccc2-c2nn[nH]n2)cc1)[C@H](C(=O)O)C(C)C,-31,11*,0,-3
C#CCOCCOCCOCCNc1nc(N2CCN(C(=O)[C@H](CCCCN)n3cc([C@@H](N)CO)nn3)CC2)nc(N2CCN(C(=O)[C@H](Cc3ccc(O)cc3)n3cc([C@@H](N)CC(C)C)nn3)CC2)n1,54*,-2,-7,-2
CCN(CC)CCCNC(=O)c1cn(CC)c2cc(N3CCN(C(=O)c4ccco4)CC3)c(F)cc2c1=O,25,-3,-10,12*
CCn1cc(C(=O)O)c(=O)c2cc(S(=O)(=O)N(C)C)ccc21,2,-2,-1,8.7*
COc1ccc2[nH]c(C(=O)O)c(CCC(=O)O)c2c1,0,2,1,-5
CCOc1ccc(CNC(=O)Cn2c(=O)c3cccn3c3ccccc32)cc1,-31,6.2*,10,-1
CC1(C)CC(=O)C2=C(C1)NC(SCC(=O)Nc1ccccc1)=C(C#N)C2c1ccco1 (configuration not stated),-15,-7,13,-3
COC(=O)Nc1ccc(=O)n(Cc2c(Cl)cccc2Cl)c1,-1,-2,0,-6
Cc1ccc(/C=C2/SC(=S)N(C3CCCCC3)C2=O)o1,-22,0,68*,-4
CCOc1ccc(NC(=S)N2CCC(C(O)(c3ccccc3)c3ccccc3)CC2)cc1,9,-1,15,-1
COc1cc(/C=N/NC2=NCCCCC2)ccc1O,1,-3,0,-2
CCc1c(O)cc(=O)n(-c2ccccc2)c1-c1ccccc1,-24,-2,55*,-1
COc1cccc(-n2nnnc2S(C)(=O)=O)c1,0,-2,0,-1
O=C(C[n+]1ccccc1)Nc1ccc(Oc2ccccc2)cc1,37*,1,-2,2
SMILES,DNA FID counter,IMP-1 inhibitor,core dimer inh,VIM-2 inh
COc1cccc(-c2nnc3sc(-c4ccccc4)nn23)c1,-4,-2,4,-1
O=C(COc1ccc2c3c(c(=O)oc2c1)CCC3)N1CCCC1,-15,-3,-2,9.8*
Cc1cccc(N2CCN(S(=O)(=O)c3ccc4c(c3)n(C)c(=O)c(=O)n4C)CC2C)c1 (configuration not stated),1,-3,6,-4
O=C(CSc1ccccc1)N1CCN(S(=O)(=O)c2cccs2)CC1,-18,2,-2,0
CCCCN(CC)CCNC(=O)CCC(=O)Nc1ccc2nc(N3CCN(C)CC3)cc(C)c2c1,41*,-1,-5,7.8*
O=S(=O)(c1ccc(NC(=S)N2CCN(c3ccccc3F)CC2)cc1)N1CCOCC1,-5,-2,-3,-2
CN(C)S(=O)(=O)c1cccc(NC(=S)N/N=C/c2ccco2)c1,-11,-3,1,1
Cc1cc(=O)n2c3ccccc3n(C)c2n1,0,0,/,10*
COc1ccc(Cc2nc3ccc(C(=O)NCc4cc(C)no4)cc3o2)cc1OC,-38,-2,8,-2
O=C(COc1ccc2c3c(c(=O)oc2c1)CCC3)NCCCN1CCCC1=O,-29,0,6,11*
O=C(NCCN1CCCC1=O)C1CCC(=O)N(CCc2ccc(Cl)cc2)C1 (configuration not stated),-21,-1,-8,-2
Cc1cc(Cl)c2oc(C(=O)N3CCN(c4ccncc4)CC3)c(C)c2c1,28,-4,0,7.8*
Cc1cc([N+](=O)[O-])cc2c1NCC1CC=CC21 (configuration not stated),3,-4,-2,-3
